# Runt-CBFb FRET – inhibitors of RUNX1 Runt–CBFb binding, primary screen, biochemical, FRET, Cerulean-Runt, Venus-CBFb, uHTS. Runt-related transcription factor 1 (Homo sapiens) + Core-binding factor subunit beta …. Cerulean-Runt/Venus-CBFb FRET ratio 530/480, 1 h. inhibition, % at 20 µM. 0.46% of 220,000 active. AID 1496, 2009;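 active means inhibition over about 50% at 20 µM in the single-dose screen, limit read from the data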
# Target sequence (Q01196 whole entry, looked up): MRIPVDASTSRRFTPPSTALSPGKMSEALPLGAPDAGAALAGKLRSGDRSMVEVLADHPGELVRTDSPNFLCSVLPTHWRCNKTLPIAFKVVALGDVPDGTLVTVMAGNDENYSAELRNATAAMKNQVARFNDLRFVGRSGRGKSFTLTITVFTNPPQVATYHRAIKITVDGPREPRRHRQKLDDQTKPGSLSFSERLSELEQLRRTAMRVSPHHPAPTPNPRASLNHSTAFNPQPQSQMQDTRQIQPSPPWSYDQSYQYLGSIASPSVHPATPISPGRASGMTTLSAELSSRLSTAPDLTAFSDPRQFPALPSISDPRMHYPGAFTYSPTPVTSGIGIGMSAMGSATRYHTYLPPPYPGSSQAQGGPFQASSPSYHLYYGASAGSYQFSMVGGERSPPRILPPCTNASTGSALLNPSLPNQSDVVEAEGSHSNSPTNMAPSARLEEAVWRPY
# Target sequence (Q13951 whole entry, looked up): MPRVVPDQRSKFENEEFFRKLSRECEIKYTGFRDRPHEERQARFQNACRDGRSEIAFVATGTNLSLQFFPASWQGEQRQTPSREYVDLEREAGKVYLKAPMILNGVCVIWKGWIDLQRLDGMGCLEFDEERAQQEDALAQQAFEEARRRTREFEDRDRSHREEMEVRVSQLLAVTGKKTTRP
#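 Measured by: fluorescence energy transfer, 422 nm excitation, 530/480 nm emission; Assay system: Cerulean-Runt domain; Medium: Tris pH 7.5 buffer with BSA; Measure: loss of energy transfer signal; Controls: 5 µM unlabeled CBFb as full-inhibition high control; Incubation: protein complex preformed 1 h, compound exposure 1 h, room temperature, dark.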
# Runt-SMMHC FRET – inhibitors of RUNX1 Runt–CBFb-SMMHC binding, primary screen, biochemical, FRET, Cerulean-Runt, Venus-CBFb-SMMHC, uHTS | Runt-related transcription factor 1 (Homo sapiens) + Core-binding factor subunit beta … | inhibition, % at 20 µM | AID 1434, 2008 | 0.74% of 220,000 active | Cerulean-Runt/Venus-CBFb-SMMHC FRET ratio 530/480, 1 h;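 active means mean inhibition across duplicate retests at 20 µM reaching about 50%, limit read from the data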;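 further: inhibitors lower the FRET ratio by blocking Runt binding to CBFb-SMMHC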
# RanGTP-Impb inh – inhibitors of RanGTP-importin-beta interaction, primary screen, biochemical, FRET, CFP-Ran, YFP-importin-beta, homogeneous. Ran GTPase (GTP-bound) - importin-beta complex. AID 2216, 2009. 1.1% of 300,000 active. cell-free CFP-Ran/YFP-importin-beta FRET ratio. inhibition, % (no concentration beside the values);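 active means more than half of the replicate wells show a fall in the fluorescence ratio signal beyond about 16%, limit read from the data, passing the limit was not always enough; inconclusive means exactly half of the replicate wells pass the set limit; inactive means fewer than half of replicates pass the limit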
# Hck Nef HTS – inhibitors of Nef-activated human Hck kinase, primary screen, biochemical, Z-Lyte FRET, 384-well, Hck-YEEI; Tyrosine-protein kinase HCK (Homo sapiens), P08631; Recombinant Hck-YEEI plus Nef, Z-Lyte FRET kinase assay; inhibition, % at 20 µM; 0.68% of 220,000 active;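 active means Hck-Nef kinase inhibition above about 50%, limit read from the data; inactive means inhibition below that limit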
# Tb hexokinase – Trypanosoma brucei hexokinase 1 inhibitors, primary screen, biochemical, G6PDH-coupled NADH absorbance, MLSCN library. hexokinase 1 [Trypanosoma brucei]. inhibition, % at 10 µM. recombinant TbHK1, G6PDH-coupled NADH A340. 0.11% of 220,000 active;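 active means inhibition of 50% or more in the single-dose primary screen; inactive means inhibition below 50%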
# Numbers stand for hits; – = inactive; ? = inconclusive; · = not tested or not shown; ! = not active in a repeat. Only some compounds are listed: those with a hit (about 1.9% of all), similar ones and a draw of the others.
SMILES,Runt-CBFb FRET,Runt-SMMHC FRET,RanGTP-Impb inh,Hck Nef HTS,Tb hexokinase
Cn1c2ccccc2c(=O)c2cc(C#Cc3ccc(N)cc3)ccc21,·,·,50,·,·
CN1CCC2(CC1)C1CN(C)CC=C1C(C#N)=C(N)C2(C#N)C#N (centres undefined),70.9!,75.2,42.6,–,–
COc1ccc(NCc2nnc(SCc3ccc(Cl)cc3)n2-c2ccccc2)cc1,–,–,–,–,–
Cc1ccc(NC(=O)C(C)OC(=O)c2ccc(NC(=O)CC#N)cc2)cc1S(=O)(=O)N1CCOCC1 (centres undefined),·,·,–,·,·
COc1ccc(OC)c(NC(=O)CCC(=O)Nc2nnc(C(C)C)s2)c1,·,·,–,·,·
COCCn1c(N)c(C(=O)NCc2cccs2)c2nc3ccccc3nc21,–,70,84,–,–
Cc1cc(=O)oc2cc(NC(=S)NNC(=O)c3c(Cl)cnn3C)ccc12,·,·,–,·,·
CC(=O)N1c2ccc(S(=O)(=O)N(C)c3cc(C)ccc3C)cc2CC1C (centres undefined),·,·,–,·,·
Cc1cc(N2CCN(C3CCCC3)CC2)n2c(nc3ccccc32)c1C#N,–,53,–,–,–
COc1ccc(OC)c(N(CC(=O)N2CCCC2)S(=O)(=O)c2ccc(OC)c(OC)c2)c1,–,–,–,–,–
Nc1c(C(=O)NC2CCCC2)c2nc3ccccc3nc2n1N,–,–,39,–,–
CCCCn1c(-c2ccc(Cl)cc2)nc2c(=O)n(C)c(=O)[nH]c21,–,50,·,–,–
C/C=C/C=C/[C@H]1Cc2cc(O)cc(O)c2O1,–,–,22,–,–
CC(/C=N/NC(=O)c1cccs1)=C\c1ccco1,–,–,20,–,–
Cc1ccc2nc(-c3ccc(NC(=O)C4CCCO4)cc3)[nH]c2c1 (centres undefined),–,–,–,–,–
Cc1c(O)ccc2c(CN3CCN(Cc4ccccc4)CC3)cc(=O)oc12,·,·,54,·,·
O=c1cc(CN2CCN(Cc3ccccc3)CC2)c2ccc(O)c(O)c2o1,·,·,–,·,·
CN1CCN(C(=O)c2ccccc2NC(=O)c2ccccc2)CC1,·,·,–,·,·
COc1ccc(CCNC(=O)c2cc3c(=O)n4ccccc4nc3n(C3CCCCC3)c2=N)cc1,·,·,63,·,·
Cc1cc(O)c(C=O)c2c1C(=O)Oc1c(CO)c(O)c3c(c1O2)C(O)OC3=O (centres undefined),53,–,·,–,–
CCOC(=O)C(C#N)=C1CCN(Cc2ccccc2)CC1,·,·,51.2,·,·
Cn1cc(/C=N\O)nc2c(=O)n(-c3ccccc3)c(=O)nc1-2,84,95,33,–,–
Nc1c(C(=O)NCCN2CCOCC2)c2nc3ccccc3nc2n1-c1ccccc1,–,97.9,80.6,–,–
Cn1cc(S(=O)(=O)c2ccccc2)n(C)c1=O,–,–,–,–,–
CC(C)c1[nH]nc2c1C1(CCN(Cc3ccccc3)CC1)C(C#N)=C(N)O2,–,59,21,–,–
SMILES,Runt-CBFb FRET,Runt-SMMHC FRET,RanGTP-Impb inh,Hck Nef HTS,Tb hexokinase
N#Cc1c2ccc(O)cc2n2ccccc12,–,86,19,–,–
Cc1ccccc1N1CCN(S(=O)(=O)Cc2ccccc2)CC1,·,·,–,·,·
N#Cc1c(-c2ccccc2)nc(SCC(=O)N2c3ccccc3Sc3ccccc32)[nH]c1=O,–,–,–,82,–
CCOc1ccc(NC(=O)CCCc2cc(-c3ccc(OCC)cc3)on2)cc1,–,–,–,–,–
CCOC(=O)C1CCN(C(=O)c2ccc(Cl)c(Cl)c2)CC1,–,–,·,–,–
Cc1ccc(C(=O)C[n+]2cc(Br)cc(Br)c2)cc1[N+](=O)[O-],–,–,–,–,–
Cn1c(NC(=O)c2cc(-c3ccc4c(c3)OCO4)nc3ccccc23)cc(=O)n(C)c1=O,61.5,–,–,–,–
Cc1cccn2c(=O)c3cc(C(=O)NC4CCCC4)c(=N)n(Cc4ccc(F)cc4)c3nc12,·,·,178,·,·
O=C(CSc1nncn1-c1ccccc1)c1c[nH]c2ccccc12,–,–,–,–,–
CCCc1cc(SCC(=O)Nc2c(C)n(C)n(-c3ccccc3)c2=O)n2c(nc3ccccc32)c1C#N,–,–,–,–,–
Cc1ccc2nc3c(cc2c1)c(NC(=O)C1CCCO1)nn3CC(C)C (centres undefined),–,59,71,–,–
CCOC(=O)c1c(NC(=O)CSc2nnc(-c3c[nH]c4ccccc34)n2C)sc2c1CCCC2,–,–,25.9,–,–
Cc1cc(NCCCOC(C)C)n2c(nc3ccccc32)c1C#N,·,·,26.0,·,·
CCOC(=O)c1c(NC(=S)NCc2ccccc2)sc2c1CCN(C(=O)OCC)C2,–,–,–,–,–
CCCCC(=O)Nc1nn(CC(C)C)c2nc3ccccc3cc12,–,–,29,–,–
COC(=O)c1cc2c(-c3ccccc3)cc3ccccn3c-2c1C(=O)OC,–,53.7,–,–,–
O=c1cc(CN2CCN(Cc3ccccc3)CC2)c2cc3c(cc2o1)CCC3,–,81,–,–,–
CC1(C)Cc2c(C#N)c(SCC(=O)c3ccccc3)nc(N3CCOCC3)c2CS1,–,–,–,–,–
CCOC(=O)c1c(NC(=S)N2CCCCC2)sc2c1CCN(C(=O)OCC)C2,–,–,–,–,–
CC(=O)OCC(=O)NCc1ccc2c(c1)OCO2,87.3,–,–,–,–
Cc1ccc(Oc2nccc(-c3ccc(Cl)cc3)n2)cc1,–,–,–,–,–
O=C1/C(=C/C=C/c2ccccc2)Oc2c1ccc(O)c2CN1CCN(CCO)CC1,–,–,–,–,–
Cc1cccc2cc3c(NC(=O)C(C)C)nn(C)c3nc12,–,–,46.6,–,–
Cc1cccn2c(=O)c3cc(C(=O)NC4CCCC4)c(=N)n(C4CCCCC4)c3nc12,·,·,175,·,·
Cc1ccc(C(C(=O)NCc2ccccc2)N(Cc2ccco2)C(=O)c2snc(C(N)=O)c2N)o1 (centres undefined),·,·,–,·,·
SMILES,Runt-CBFb FRET,Runt-SMMHC FRET,RanGTP-Impb inh,Hck Nef HTS,Tb hexokinase
O=C(Nc1ccc(S(=O)(=O)Nc2nccs2)cc1)c1cccc(N2C(=O)c3ccccc3C2=O)c1,–,–,–,–,–
N#CC1=C(N)N2C(=C(C#N)C1c1cccc(Br)c1)Nc1ccccc12 (centres undefined),–,64,28,–,–
CC(C)(C)c1nc(SCC(=O)NNC(=O)c2ccccc2)c2ccccc2n1,·,·,–,·,·
CCN1CCN(c2cc(-c3ccccc3)nc3cc(-c4cccc(F)c4)nn23)CC1,–,–,16.8,–,–
O=C(CSc1nc2c([nH]c3ccccc32)c(=O)n1-c1cccc(Cl)c1)N1CCOCC1,·,–,?,53,–
CCCCn1c(N)c(N(CCOC)C(=O)COC(=O)COc2cccc(C(C)=O)c2)c(=O)[nH]c1=O,·,·,–,·,·
COCc1cc(=O)n2c([nH]c3ccccc32)c1C#N,–,59,–,67,–
CCN1CCN(Cc2c(O)ccc3c2O/C(=C\c2ccccc2)C3=O)CC1,–,88.4,–,–,–

# Bioassay records (PubChem BioAssay)
